# Laboratory results taken from ChEMBL document CHEMBL1123146, “Design, synthesis, and evaluation of omega-iodovinyl- and omega-iodoalkyl-substituted methyl-branched long-chain fatty acids” (J Med Chem, 1985).
# Tests used:
# Rattus norvegicus [1] = test: Concentration was measured in kidney tissue of unfasted Fischer 344 rats administered intravenously after 60 minute (radiolabeled with [125I]-; format: ADME, organism-based; settings: in vivo, iv, 1 h
# Summary of the method: (§1)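 Female Fischer 344 rats, 10-12 weeks old, 170-200 g, with food and water ad libitum. The 125I-fatty acid was taken up in ethanol, added dropwise to stirred 6% BSA at ~40 °C (final ethanol 10%), filtered, and given as 0.5 mL via lateral tail vein under ether anesthesia. Rats were killed by cervical fracture; blood was taken by cardiac puncture. Organs were rinsed, blotted, weighed and gamma-counted against injectate standards to give %ID/g. Five rats per time point.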
# Rattus norvegicus [2] = test: Concentration was measured in liver tissue f unfasted Fischer 344 rats administered intravenously after 30 minute (radiolabeled with [125I]-; format: ADME, organism-based; settings: in vivo, iv, 0.5 h; summary of the method: as §1
# Rattus norvegicus [3] = test: Concentration was measured in liver tissue of unfasted Fischer 344 rats administered intravenously after 4 hr (radiolabeled with [123I]-; format: ADME, organism-based; settings: in vivo, iv
# Rattus norvegicus [4] = test: Concentration was measured in liver tissue of unfasted Fischer 344 rats administered intravenously after 5 minute (radiolabeled with [125I]-; format: ADME, organism-based; settings: in vivo, iv, 5 min; summary of the method: as §1
# Rattus norvegicus [5] = test: Concentration was measured in lungs tissue of unfasted Fischer 344 rats administered intravenously after 30 minute (radiolabeled with [123I]-; format: ADME, organism-based, Lung; settings: in vivo, iv, 0.5 h
# Rattus norvegicus [6] = test: Concentration was measured in lungs tissue of unfasted Fischer 344 rats administered intravenously after 30 minute (radiolabeled with [125I]-; format: ADME, organism-based, Lung; settings: in vivo, iv, 0.5 h; summary of the method: as §1
# Rattus norvegicus [7] = test: Concentration was measured in lungs tissue of unfasted Fischer 344 rats administered intravenously after 4 hr (radiolabeled with [125I]-; format: ADME, organism-based, Lung; settings: in vivo, iv
# Rattus norvegicus [8] = test: Concentration was measured in heart tissue of unfasted Fischer 344 rats administered intravenously after 30 minutes (radiolabeled with [125I]-; format: ADME, organism-based; settings: in vivo, iv, 0.5 h; summary of the method: as §1
# Rattus norvegicus [9] = test: Concentration was measured in heart tissue of unfasted Fischer 344 rats administered intravenously after 30 minute (radiolabeled with [123I]-; format: ADME, organism-based; settings: in vivo, iv, 0.5 h
# Rattus norvegicus [10] = test: Concentration was measured in heart tissue of unfasted Fischer 344 rats administered intravenously after 4 hr (radiolabeled with [123I]-; format: ADME, organism-based; settings: in vivo, iv
# Rattus norvegicus [11] = test: Concentration was measured in heart tissue of unfasted Fischer 344 rats administered intravenously after 4 hr (radiolabeled with [125I]-; format: ADME, organism-based; settings: in vivo, iv
# Rattus norvegicus [12] = test: Concentration was measured in heart tissue of unfasted Fischer 344 rats administered intravenously after 5 minute (radiolabeled with [123I]-; format: ADME, organism-based; settings: in vivo, iv, 5 min
# Rattus norvegicus [13] = test: Concentration was measured in heart tissue of unfasted Fischer 344 rats, administered intravenous, after 5 minute (radiolabeled with [125I]-; format: ADME, organism-based; settings: in vivo, 5 min; summary of the method: as §1
# Rattus norvegicus [14] = test: Concentration was measured in kidney tissue of unfasted Fischer 344 rats administered intravenously after 30 minute (radiolabeled with [123I]-; format: ADME, organism-based; settings: in vivo, iv, 0.5 h
# Rattus norvegicus [15] = test: Concentration was measured in kidney tissue of unfasted Fischer 344 rats administered intravenously after 4 hr (radiolabeled with [123I]-; format: ADME, organism-based; settings: in vivo, iv
# Rattus norvegicus [16] = test: Concentration was measured in kidney tissue of unfasted Fischer 344 rats administered intravenously after 5 minute (radiolabeled with [123I]-; format: ADME, organism-based; settings: in vivo, iv, 5 min
# Rattus norvegicus [17] = test: Concentration was measured in kidney tissue of unfasted Fischer 344 rats administered intravenously after 60 minute (radiolabeled with [123I]-; format: ADME, organism-based; settings: in vivo, iv, 1 h
# Rattus norvegicus [18] = test: Concentration was measured in lungs tissue of unfasted Fischer 344 rats administered intravenously after 5 minute (radiolabeled with [123I]-; format: ADME, organism-based, Lung; settings: in vivo, iv, 5 min
# Rattus norvegicus [19] = test: Concentration was measured in lungs tissue of unfasted Fischer 344 rats administered intravenously after 5 minute (radiolabeled with [125I]-; format: ADME, organism-based, Lung; settings: in vivo, iv, 5 min; summary of the method: as §1
# Rattus norvegicus [20] = test: Concentration was measured in lungs tissue of unfasted Fischer 344 rats administered intravenously after 60 minute (radiolabeled with [123I]-; format: ADME, organism-based, Lung; settings: in vivo, iv, 1 h
# Rattus norvegicus [21] = test: Concentration was measured in blood tissue of unfasted Fischer 344 rats administered intravenously after 30 minute (radiolabeled with [123I]-; format: ADME, organism-based; settings: in vivo, iv, 0.5 h
# Rattus norvegicus [22] = test: Concentration was measured in blood tissue of unfasted Fischer 344 rats administered intravenously after 4 hr (radiolabeled with [123I]-; format: ADME, organism-based; settings: in vivo, iv
# Rattus norvegicus [23] = test: Concentration was measured in blood tissue of unfasted Fischer 344 rats administered intravenously after 60 minute (radiolabeled with [123I]-; format: ADME, organism-based; settings: in vivo, iv, 1 h
# Rattus norvegicus [24] = test: Concentration was measured in blood tissue of unfasted Fischer 344 rats administered intravenously after 60 minute (radiolabeled with [125I]-; format: ADME, organism-based; settings: in vivo, iv, 1 h; summary of the method: as §1
# Rattus norvegicus [25] = test: Concentration was measured in blood tissue of unfasted Fischer 344 rats administered intravenously after 5 minute (radiolabeled with [123I]-; format: ADME, organism-based; settings: in vivo, iv, 5 min
# Rattus norvegicus [26] = test: Concentration was measured in blood tissue of unfasted Fischer 344 rats administered intravenously after 5 minute (radiolabeled with [125I]-; format: ADME, organism-based; settings: in vivo, iv, 5 min; summary of the method: as §1
# Rattus norvegicus [27] = test: Concentration was measured in mean heart/blood tissue of unfasted Fischer 344 rats administered intravenously after 4 hr (radiolabeled with [123I]-; format: ADME, organism-based; settings: in vivo, iv
# Rattus norvegicus [28] = test: Concentration was measured in thyroid tissue of unfasted Fischer 344 rats administered intravenously after 30 minute (radiolabeled with [125I]-; format: ADME, organism-based, Thyroid gland; settings: in vivo, iv, 0.5 h, in the assay text read “fasted” for “unfasted”
# Rattus norvegicus [29] = test: Concentration was measured in thyroid tissue of unfasted Fischer 344 rats administered intravenously after 4 hr (radiolabeled with [125I]-; format: ADME, organism-based, Thyroid gland; settings: in vivo, iv
# Rattus norvegicus [30] = test: Concentration was measured in tissue of unfasted Fischer 344 rats administered intravenously after 60 minute (radiolabeled with [123I]-; format: ADME, organism-based; settings: in vivo, iv, 1 h
# Rattus norvegicus [31] = test: Concentration was measured in tissue of unfasted Fischer 344 rats administered intravenously after 60 minute (radiolabeled with [125I]-; format: ADME, organism-based; settings: in vivo, iv, 1 h
# Summary of the method: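 Female Fischer 344 rats, 10–12 weeks old (170–200 g), with food and water ad libitum, five per time point. The radioiodinated fatty acid was dissolved in ethanol, added to 6% BSA at ~40 °C (final 10% ethanol), filtered, and injected into a lateral tail vein (0.5 mL) under ether anesthesia. Blood was taken by cardiac puncture; organs were rinsed, blotted, weighed and gamma-counted against injectate standards. Output is % injected dose/g.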
# Rattus norvegicus [32] = test: Concentration was measured in lungs tissue of unfasted Fischer 344 rats administered intravenously after 60 minute (radiolabeled with [125I]-; format: ADME, organism-based, Lung; settings: in vivo, iv, 1 h; summary of the method: as §1
# Rattus norvegicus [33] = test: Concentration was measured in blood tissue of unfasted Fischer 344 rats administered intravenously after 30 minute (radiolabeled with [125I]-; format: ADME, organism-based; settings: in vivo, iv, 0.5 h, in the assay text read “fasted” for “unfasted”
# Rattus norvegicus [34] = test: Concentration was measured in thyroid tissue of fasted Fischer 344 rats administered intravenously after 4 hr (radiolabeled with [123I]-; settings: in vivo, iv
# Rattus norvegicus [35] = test: Concentration was measured in thyroid tissue of fasted Fischer 344 rats administered intravenously after 30 minute (radiolabeled with [123I]-; settings: in vivo, iv, 0.5 h
# Rattus norvegicus [36] = test: Concentration was measured in mean heart/blood tissue of fasted Fischer 344 rats administered intravenously after 5 minute (radiolabeled with [123I]-; settings: in vivo, iv, 5 min
# Rattus norvegicus [37] = test: Concentration was measured in mean heart/blood tissue of fasted Fischer 344 rats administered intravenously after 5 minute (radiolabeled with [125I]-; settings: in vivo, iv, 5 min
# Rattus norvegicus [38] = test: Concentration was measured in mean heart/blood tissue of fasted Fischer 344 rats administered intravenously after 30 minute (radiolabeled with [123I]-; settings: in vivo, iv, 0.5 h
# Rattus norvegicus [39] = test: Concentration was measured in mean heart/blood tissue of fasted Fischer 344 rats administered intravenously after 30 minute (radiolabeled with [125I]-; settings: in vivo, iv, 0.5 h
compound,measurement,setting,value
CC(CCCCCCCCCCCCCC/C=C/I)CC(=O)O.O=C(O)CCCCCCCCCCCCCCCC/C=C/I (centres undefined),Distribution,Rattus norvegicus [1],1.3%
same,Distribution,Rattus norvegicus [2],4.53%
same,Distribution,Rattus norvegicus [3],1.83%
same,Distribution,Rattus norvegicus [4],6.48%
same,Distribution,Rattus norvegicus [5],1.32%
same,Distribution,Rattus norvegicus [6],0.96%
same,Distribution,Rattus norvegicus [7],0.81%
same,Distribution,Rattus norvegicus [8],3.32%
same,Distribution,Rattus norvegicus [9],1.19%
same,Distribution,Rattus norvegicus [10],0.59%
same,Distribution,Rattus norvegicus [11],1.38%
same,Distribution,Rattus norvegicus [12],3.52%
same,Distribution,Rattus norvegicus [13],4.89%
same,Distribution,Rattus norvegicus [14],1.03%
same,Distribution,Rattus norvegicus [15],0.95%
same,Distribution,Rattus norvegicus [16],1.12%
same,Distribution,Rattus norvegicus [17],0.96%
same,Distribution,Rattus norvegicus [18],1.54%
same,Distribution,Rattus norvegicus [19],1.36%
same,Distribution,Rattus norvegicus [20],1.21%
same,Distribution,Rattus norvegicus [21],0.74%
same,Distribution,Rattus norvegicus [22],0.61%
same,Distribution,Rattus norvegicus [23],0.64%
same,Distribution,Rattus norvegicus [24],0.63%
same,Distribution,Rattus norvegicus [25],0.74%
same,Distribution,Rattus norvegicus [26],0.91%
same,Distribution,Rattus norvegicus [27],0.96%
same,Distribution,Rattus norvegicus [28],48.5%
same,Distribution,Rattus norvegicus [29],364%
same,Distribution,Rattus norvegicus [30],2.62%
same,Distribution,Rattus norvegicus [31],82.9%
same,Distribution,Rattus norvegicus [32],0.89%
same,Distribution,Rattus norvegicus [33],0.77%
same,Distribution,Rattus norvegicus [34],392%
same,Distribution,Rattus norvegicus [35],65.3%
same,Distribution,Rattus norvegicus [36],4.8%
same,Distribution,Rattus norvegicus [37],5.4%
same,Distribution,Rattus norvegicus [38],1.6%
same,Distribution,Rattus norvegicus [39],4.3%
